Experimental data taken from ChEMBL document CHEMBL3351833, “Synthesis and Biological Evaluation of Pyrazolo[1,5-a]pyrimidine Compounds as Potent and Selective Pim-1 Inhibitors” (ACS Med Chem Lett, 2015).
pEC50, pIC50: −log10 of the molar value. One block for each molecule: values may come before it.

Experiments:
[1] = target: T1, Receptor-type tyrosine-protein kinase FLT3 (Homo sapiens, UniProt P36888); experiment: Inhibition of human Flt3 (unknown origin)
T1 sequence (P36888 whole entry): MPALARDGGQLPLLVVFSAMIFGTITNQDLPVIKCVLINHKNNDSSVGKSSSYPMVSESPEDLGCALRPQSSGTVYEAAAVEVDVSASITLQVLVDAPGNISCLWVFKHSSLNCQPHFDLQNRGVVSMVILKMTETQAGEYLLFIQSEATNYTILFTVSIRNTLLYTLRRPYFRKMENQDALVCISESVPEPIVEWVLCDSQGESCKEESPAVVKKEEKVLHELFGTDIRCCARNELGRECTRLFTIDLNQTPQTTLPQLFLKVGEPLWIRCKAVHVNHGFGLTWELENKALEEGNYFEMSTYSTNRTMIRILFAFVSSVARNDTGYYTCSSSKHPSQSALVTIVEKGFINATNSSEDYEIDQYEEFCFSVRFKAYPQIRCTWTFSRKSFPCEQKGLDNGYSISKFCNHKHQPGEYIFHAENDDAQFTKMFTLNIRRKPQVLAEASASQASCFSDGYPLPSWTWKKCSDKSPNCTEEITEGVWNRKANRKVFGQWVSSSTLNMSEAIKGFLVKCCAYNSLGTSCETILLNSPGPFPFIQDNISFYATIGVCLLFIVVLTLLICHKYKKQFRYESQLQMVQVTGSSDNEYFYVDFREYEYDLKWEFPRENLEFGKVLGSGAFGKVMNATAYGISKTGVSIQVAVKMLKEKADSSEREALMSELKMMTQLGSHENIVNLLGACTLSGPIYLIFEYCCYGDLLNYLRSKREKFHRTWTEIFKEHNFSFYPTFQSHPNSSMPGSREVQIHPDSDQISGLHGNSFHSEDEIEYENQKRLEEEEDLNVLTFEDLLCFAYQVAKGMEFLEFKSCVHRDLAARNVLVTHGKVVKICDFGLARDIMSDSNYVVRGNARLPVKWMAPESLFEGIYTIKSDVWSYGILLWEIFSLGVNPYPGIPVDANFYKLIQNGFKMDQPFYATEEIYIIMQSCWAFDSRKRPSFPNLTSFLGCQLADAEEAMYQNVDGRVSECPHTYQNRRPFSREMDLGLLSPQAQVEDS

[2] = target: Proto-oncogene tyrosine-protein kinase Src (Homo sapiens) (UniProt P12931); experiment: Inhibition of c-Src (unknown origin) at 1 uM
[3] = target: Homeodomain-interacting protein kinase 2 (Homo sapiens) (UniProt Q9H2X6); experiment: Inhibition of HIPK2 (unknown origin) at 1 uM
[4] = target: T2, Homeodomain-interacting protein kinase 4 (Homo sapiens) (UniProt Q8NE63); experiment: Inhibition of HIPK4 (unknown origin) at 1 uM
T2 sequence (whole entry): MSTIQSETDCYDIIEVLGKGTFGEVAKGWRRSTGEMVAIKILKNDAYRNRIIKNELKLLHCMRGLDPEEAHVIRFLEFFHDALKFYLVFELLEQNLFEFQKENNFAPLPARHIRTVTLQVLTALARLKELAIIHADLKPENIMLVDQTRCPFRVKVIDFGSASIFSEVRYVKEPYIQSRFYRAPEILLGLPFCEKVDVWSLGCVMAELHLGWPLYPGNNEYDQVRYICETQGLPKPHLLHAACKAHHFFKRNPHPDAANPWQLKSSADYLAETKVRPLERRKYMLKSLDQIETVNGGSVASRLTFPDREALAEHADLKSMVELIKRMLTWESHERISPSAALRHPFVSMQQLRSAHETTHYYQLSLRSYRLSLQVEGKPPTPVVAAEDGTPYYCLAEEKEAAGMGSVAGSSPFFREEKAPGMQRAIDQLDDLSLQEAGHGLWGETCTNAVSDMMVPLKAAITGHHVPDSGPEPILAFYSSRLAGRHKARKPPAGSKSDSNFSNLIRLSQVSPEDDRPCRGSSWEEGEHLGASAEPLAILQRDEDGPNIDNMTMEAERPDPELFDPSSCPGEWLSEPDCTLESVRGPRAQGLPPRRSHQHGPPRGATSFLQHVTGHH

[5] = target: Tyrosine-protein kinase Yes (Homo sapiens) (UniProt P07947); experiment: Inhibition of YES1 (unknown origin) at 1 uM
[6] = target: Voltage-gated inwardly rectifying potassium channel KCNH2 (Homo sapiens, UniProt Q12809); experiment: Inhibition of human ERG expressed in CHO cells by automated patch clamp method; type: cell-based
[7] = target: Serine/threonine-protein kinase pim-2 (Homo sapiens, UniProt Q9P1W9); experiment: Inhibition of Pim2 (unknown origin) using luciferase-luciferin based ATP detection reagent by Kinase-Glo assay; details: for pIC50: read-out: IC50
[8] = target: Tyrosine-protein kinase JAK2 (Homo sapiens) (UniProt O60674); experiment: Inhibition of JAK2 (unknown origin) at 1 uM
[9] = target: Receptor-type tyrosine-protein kinase FLT3 (Homo sapiens) (UniProt P36888); details: 1 uM
[10] = target: BDNF/NT-3 growth factors receptor (Homo sapiens) (UniProt Q16620); experiment: Inhibition of TRKB (unknown origin) at 1 uM
[11] = target: Macrophage colony-stimulating factor 1 receptor (Homo sapiens) (UniProt P07333); experiment: Inhibition of FMS (unknown origin) at 1 uM
[12] = target: Tyrosine-protein kinase Fyn (Homo sapiens) (UniProt P06241); experiment: Inhibition of FYN (unknown origin) at 1 uM
[13] = target: NT-3 growth factor receptor (Homo sapiens) (UniProt Q16288); experiment: Inhibition of TRKC (unknown origin) at 1 uM
[14] = Growth inhibition of human HSC3 cells after 24 hrs by Clonogenic cell survival assay; type: functional, cell-based; details: HSC-3, 24 h
Method in brief: (§1)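 Two-dimensional colony formation (clonogenic survival) of human UM-UC-3 bladder carcinoma and HSC-3 oral squamous carcinoma cells, assessing the cytostatic effect on colony growth.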

[15] = target: Casein kinase II subunit alpha (Homo sapiens) (UniProt P68400); experiment: Inhibition of CK2a (unknown origin) at 1 uM
[16] = target: High affinity nerve growth factor receptor (Homo sapiens) (UniProt P04629); experiment: Inhibition of TRKA (unknown origin) at 1 uM
[17] = target: T3, Serine/threonine-protein kinase haspin (Homo sapiens) (UniProt Q8TF76); experiment: Inhibition of Haspin (unknown origin) at 1 uM
T3 sequence (whole entry): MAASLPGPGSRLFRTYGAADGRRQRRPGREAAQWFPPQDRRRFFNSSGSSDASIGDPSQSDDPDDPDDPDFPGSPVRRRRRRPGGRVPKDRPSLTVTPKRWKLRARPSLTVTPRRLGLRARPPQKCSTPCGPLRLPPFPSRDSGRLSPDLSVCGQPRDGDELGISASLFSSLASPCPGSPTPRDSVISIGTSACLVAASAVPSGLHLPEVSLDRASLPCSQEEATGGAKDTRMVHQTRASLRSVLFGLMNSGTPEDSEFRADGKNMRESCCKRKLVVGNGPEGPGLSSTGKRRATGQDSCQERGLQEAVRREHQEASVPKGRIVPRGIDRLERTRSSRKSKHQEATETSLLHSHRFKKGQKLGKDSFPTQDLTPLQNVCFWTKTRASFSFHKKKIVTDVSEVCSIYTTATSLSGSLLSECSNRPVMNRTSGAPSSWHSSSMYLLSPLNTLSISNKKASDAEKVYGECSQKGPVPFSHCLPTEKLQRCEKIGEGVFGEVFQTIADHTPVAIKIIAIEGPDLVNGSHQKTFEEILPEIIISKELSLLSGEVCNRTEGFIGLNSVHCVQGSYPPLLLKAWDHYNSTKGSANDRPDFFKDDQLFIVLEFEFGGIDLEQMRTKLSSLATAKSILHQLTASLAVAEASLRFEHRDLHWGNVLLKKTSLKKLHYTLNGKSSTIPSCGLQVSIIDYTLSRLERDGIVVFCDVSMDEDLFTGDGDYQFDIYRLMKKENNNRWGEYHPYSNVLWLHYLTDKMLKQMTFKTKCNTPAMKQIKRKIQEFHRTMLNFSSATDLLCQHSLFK

[18] = Growth inhibition of human UM-UC-3 cells after 24 hrs by Clonogenic cell survival assay; type: functional, cell-based; details: UMUC3, 24 h; method in brief: as §1
[19] = target: T4, Serine/threonine-protein kinase pim-1 (Homo sapiens, UniProt P11309); experiment: Inhibition of Pim1 (unknown origin) using luciferase-luciferin based ATP detection reagent at 1 uM by Kinase-Glo assay
Target sequence in this assay (P11309 whole entry, looked up): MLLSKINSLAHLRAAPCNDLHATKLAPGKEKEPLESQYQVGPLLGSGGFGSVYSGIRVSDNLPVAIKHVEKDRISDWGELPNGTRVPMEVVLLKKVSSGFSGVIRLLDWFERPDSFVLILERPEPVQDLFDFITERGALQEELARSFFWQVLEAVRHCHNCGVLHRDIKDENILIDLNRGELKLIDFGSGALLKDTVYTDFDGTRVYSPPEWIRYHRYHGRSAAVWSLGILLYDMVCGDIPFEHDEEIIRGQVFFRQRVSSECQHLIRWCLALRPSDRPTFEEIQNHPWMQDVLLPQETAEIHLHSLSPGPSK

[20] = target: Tyrosine-protein kinase Lck (Homo sapiens) (UniProt P06239); experiment: Inhibition of LCK (unknown origin) at 1 uM
[21] = target: T5, Muscle, skeletal receptor tyrosine-protein kinase (Homo sapiens) (UniProt O15146); experiment: Inhibition of MUSK (unknown origin) at 1 uM
T5 sequence (whole entry): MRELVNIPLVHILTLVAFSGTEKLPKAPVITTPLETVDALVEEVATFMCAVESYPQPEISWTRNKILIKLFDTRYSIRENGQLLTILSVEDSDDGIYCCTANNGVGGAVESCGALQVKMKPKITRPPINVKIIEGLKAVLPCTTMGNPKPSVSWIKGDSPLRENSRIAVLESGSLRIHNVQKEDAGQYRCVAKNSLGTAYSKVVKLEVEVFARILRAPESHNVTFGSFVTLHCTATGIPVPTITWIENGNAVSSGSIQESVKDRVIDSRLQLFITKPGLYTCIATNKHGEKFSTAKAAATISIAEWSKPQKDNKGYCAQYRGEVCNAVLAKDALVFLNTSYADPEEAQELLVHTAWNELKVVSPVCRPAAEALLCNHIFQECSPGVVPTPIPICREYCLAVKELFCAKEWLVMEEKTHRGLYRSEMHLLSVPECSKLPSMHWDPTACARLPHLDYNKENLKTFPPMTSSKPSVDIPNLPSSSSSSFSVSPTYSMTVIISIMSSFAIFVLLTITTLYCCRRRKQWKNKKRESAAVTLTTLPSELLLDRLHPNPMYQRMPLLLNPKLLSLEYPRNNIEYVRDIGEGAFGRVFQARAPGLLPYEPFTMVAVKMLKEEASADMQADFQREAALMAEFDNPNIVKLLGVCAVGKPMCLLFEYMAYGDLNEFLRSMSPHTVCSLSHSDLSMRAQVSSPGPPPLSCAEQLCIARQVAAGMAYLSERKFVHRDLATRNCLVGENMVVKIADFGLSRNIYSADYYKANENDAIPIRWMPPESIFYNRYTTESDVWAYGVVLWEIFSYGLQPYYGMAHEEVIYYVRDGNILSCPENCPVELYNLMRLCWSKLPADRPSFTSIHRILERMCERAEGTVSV

[22] = target: T4, Serine/threonine-protein kinase pim-1; experiment: Inhibition of Pim1 (unknown origin) using luciferase-luciferin based ATP detection reagent by Kinase-Glo assay; details: for pIC50: read-out: IC50
Target sequence in this assay (P11309 whole entry): as the sequence (P11309 whole entry, looked up) above

Serine/threonine-protein kinase pim-2, sequence (Q9P1W9 whole entry): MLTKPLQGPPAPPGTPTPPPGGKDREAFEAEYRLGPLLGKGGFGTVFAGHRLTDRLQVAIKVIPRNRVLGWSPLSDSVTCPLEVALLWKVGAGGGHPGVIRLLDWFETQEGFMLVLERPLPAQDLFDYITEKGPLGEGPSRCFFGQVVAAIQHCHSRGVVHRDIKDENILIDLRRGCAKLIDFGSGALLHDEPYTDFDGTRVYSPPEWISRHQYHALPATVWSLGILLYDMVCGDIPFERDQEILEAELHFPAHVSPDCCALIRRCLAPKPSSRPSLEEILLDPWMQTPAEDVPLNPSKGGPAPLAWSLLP
Homeodomain-interacting protein kinase 2 (Homo sapiens), sequence (Q9H2X6 whole entry, looked up): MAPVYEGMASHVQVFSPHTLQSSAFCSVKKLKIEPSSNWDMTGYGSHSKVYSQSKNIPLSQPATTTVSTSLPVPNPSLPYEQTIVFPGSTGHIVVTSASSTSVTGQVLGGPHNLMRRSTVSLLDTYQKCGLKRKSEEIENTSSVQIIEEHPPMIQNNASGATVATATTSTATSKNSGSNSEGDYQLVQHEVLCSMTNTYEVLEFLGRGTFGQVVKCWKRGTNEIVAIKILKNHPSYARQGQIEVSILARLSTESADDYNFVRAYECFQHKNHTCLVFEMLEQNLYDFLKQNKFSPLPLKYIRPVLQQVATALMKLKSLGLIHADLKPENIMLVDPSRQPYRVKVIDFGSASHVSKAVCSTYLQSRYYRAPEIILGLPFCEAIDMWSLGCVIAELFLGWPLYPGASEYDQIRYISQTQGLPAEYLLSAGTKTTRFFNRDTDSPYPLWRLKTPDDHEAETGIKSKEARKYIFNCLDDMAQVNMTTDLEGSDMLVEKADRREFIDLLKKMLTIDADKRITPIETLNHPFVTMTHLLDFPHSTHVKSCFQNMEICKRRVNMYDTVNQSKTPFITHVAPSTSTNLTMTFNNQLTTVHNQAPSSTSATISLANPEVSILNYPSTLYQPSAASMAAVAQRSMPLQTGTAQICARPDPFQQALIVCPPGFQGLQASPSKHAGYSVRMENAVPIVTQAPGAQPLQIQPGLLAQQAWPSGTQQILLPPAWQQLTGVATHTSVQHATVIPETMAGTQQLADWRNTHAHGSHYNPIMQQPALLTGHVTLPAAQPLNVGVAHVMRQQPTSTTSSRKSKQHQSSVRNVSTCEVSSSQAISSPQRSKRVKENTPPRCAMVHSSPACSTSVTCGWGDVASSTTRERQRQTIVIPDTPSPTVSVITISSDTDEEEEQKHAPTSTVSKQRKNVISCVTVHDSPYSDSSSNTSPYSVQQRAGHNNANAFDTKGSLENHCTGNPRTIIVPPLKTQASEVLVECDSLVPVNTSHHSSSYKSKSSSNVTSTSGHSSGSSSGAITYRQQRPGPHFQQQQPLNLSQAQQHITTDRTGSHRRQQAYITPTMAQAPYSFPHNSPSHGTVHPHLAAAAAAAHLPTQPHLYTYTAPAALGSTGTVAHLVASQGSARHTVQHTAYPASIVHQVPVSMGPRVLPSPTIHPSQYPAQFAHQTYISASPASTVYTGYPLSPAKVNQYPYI
Casein kinase II subunit alpha (Homo sapiens), sequence (P68400 whole entry, looked up): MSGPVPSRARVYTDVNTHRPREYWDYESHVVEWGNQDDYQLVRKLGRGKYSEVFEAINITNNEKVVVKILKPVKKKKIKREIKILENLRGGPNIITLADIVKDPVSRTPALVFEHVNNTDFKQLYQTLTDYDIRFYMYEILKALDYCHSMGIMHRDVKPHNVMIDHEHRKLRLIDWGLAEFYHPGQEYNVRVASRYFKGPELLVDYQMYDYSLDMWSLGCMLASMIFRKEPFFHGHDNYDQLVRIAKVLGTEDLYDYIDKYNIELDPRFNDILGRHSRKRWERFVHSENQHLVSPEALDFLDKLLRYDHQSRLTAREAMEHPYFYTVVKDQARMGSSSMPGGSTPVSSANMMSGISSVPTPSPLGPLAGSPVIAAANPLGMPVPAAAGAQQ
BDNF/NT-3 growth factors receptor (Homo sapiens), sequence (Q16620 32-822 limits assumed): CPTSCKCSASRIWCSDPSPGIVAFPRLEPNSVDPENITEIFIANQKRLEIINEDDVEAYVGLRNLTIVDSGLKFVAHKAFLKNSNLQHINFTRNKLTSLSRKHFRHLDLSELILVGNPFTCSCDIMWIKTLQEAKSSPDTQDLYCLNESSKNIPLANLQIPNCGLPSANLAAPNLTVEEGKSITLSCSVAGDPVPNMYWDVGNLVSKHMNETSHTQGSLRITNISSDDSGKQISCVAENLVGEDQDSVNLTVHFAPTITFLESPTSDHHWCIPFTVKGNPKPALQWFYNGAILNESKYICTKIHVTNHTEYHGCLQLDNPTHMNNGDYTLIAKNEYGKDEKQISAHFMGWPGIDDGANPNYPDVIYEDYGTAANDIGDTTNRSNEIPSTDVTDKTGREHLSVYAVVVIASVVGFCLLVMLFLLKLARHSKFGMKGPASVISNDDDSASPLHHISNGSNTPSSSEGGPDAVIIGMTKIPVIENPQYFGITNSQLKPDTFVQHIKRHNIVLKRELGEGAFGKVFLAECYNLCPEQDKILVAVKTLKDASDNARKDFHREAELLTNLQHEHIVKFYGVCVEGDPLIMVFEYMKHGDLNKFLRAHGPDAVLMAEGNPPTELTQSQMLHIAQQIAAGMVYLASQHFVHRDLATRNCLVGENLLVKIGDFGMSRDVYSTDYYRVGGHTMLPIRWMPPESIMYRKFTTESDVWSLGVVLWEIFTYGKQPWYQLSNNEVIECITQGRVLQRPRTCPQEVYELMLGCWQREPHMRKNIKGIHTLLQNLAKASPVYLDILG
Tyrosine-protein kinase Yes (Homo sapiens), sequence (P07947 2-543 limits assumed): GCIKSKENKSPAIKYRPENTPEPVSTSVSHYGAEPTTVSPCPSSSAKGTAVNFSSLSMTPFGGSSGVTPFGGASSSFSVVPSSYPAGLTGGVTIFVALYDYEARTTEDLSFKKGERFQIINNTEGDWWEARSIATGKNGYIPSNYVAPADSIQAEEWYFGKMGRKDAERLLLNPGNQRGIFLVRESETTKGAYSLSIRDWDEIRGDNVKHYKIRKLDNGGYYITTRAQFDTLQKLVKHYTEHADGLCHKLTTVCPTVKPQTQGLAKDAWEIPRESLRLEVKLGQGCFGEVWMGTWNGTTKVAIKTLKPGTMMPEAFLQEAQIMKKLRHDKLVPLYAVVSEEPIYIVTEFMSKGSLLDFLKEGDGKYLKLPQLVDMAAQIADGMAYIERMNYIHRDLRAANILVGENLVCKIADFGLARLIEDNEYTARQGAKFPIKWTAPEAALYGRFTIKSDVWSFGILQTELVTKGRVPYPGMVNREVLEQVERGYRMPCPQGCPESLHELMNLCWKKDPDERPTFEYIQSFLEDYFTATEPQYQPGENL
Tyrosine-protein kinase Fyn (Homo sapiens), sequence (P06241 2-537 limits assumed): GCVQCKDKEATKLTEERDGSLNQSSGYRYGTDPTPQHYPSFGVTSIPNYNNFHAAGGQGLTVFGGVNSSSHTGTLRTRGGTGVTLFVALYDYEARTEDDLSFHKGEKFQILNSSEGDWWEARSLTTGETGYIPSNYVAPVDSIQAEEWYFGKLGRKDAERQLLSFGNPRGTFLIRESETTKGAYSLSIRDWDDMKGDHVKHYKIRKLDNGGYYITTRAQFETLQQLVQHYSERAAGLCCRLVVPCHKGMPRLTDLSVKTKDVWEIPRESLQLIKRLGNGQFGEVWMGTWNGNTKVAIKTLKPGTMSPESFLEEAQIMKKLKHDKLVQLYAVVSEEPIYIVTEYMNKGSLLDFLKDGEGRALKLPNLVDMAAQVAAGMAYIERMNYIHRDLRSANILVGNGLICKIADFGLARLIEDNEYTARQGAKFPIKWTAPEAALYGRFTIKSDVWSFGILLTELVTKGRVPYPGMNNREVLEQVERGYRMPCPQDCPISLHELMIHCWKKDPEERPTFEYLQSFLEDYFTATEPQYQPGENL
Proto-oncogene tyrosine-protein kinase Src (Homo sapiens), sequence (P12931 2-536 limits assumed): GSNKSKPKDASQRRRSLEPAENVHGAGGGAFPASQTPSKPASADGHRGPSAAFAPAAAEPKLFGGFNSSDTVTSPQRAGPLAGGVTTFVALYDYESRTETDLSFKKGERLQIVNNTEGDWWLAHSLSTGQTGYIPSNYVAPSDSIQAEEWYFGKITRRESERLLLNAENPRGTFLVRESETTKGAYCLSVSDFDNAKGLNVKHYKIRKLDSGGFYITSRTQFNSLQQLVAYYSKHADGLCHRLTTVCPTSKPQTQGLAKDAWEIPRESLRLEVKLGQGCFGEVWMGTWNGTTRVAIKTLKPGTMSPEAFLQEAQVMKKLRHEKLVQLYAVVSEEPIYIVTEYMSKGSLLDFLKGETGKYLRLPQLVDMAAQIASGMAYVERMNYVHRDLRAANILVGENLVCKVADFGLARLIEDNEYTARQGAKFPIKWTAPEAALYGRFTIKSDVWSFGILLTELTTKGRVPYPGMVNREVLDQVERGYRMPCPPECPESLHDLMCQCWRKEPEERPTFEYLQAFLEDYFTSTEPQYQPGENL

Structure (SMILES): N[C@H]1CC[C@H](Nc2ccn3ncc(-c4cccc(OC(F)(F)F)c4)c3n2)CC1
pIC50 [7]: 7.00

Structure (SMILES): O[C@H]1CC[C@H](Nc2ccn3ncc(-c4cccc(OC(F)(F)F)c4)c3n2)CC1
pIC50 [1]: 6.80
pIC50 [7]: 6.57

Structure (SMILES): N[C@H]1CC[C@H](Nc2ccn3ncc(-c4cccc(Cl)c4)c3n2)CC1
pIC50 [7]: 6.14

Structure (SMILES): FC(F)(F)Oc1cccc(-c2cnn3ccc(NCC4CCOCC4)nc23)c1
pIC50 [22]: 6.20
pIC50 [7]: 5.43

Structure (SMILES): N[C@H]1CCCN(c2ccn3ncc(-c4cccc(OC(F)(F)F)c4)c3n2)C1
pIC50 [7]: 6.01

Structure (SMILES): O=S1(=O)CCC(Nc2ccn3ncc(-c4cccc(C(F)(F)F)c4)c3n2)CC1
IC50 [22]: Not Active
IC50 [7]: Not Active

Structure (SMILES): O=C1CCN(c2ccn3ncc(-c4cccc(Cl)c4)c3n2)CC1
pIC50 [22]: 6.77
pIC50 [7]: 6.25

Structure (SMILES): O[C@H]1CC[C@H](Nc2ccn3ncc(-c4cccc(C(F)(F)F)c4)c3n2)CC1
pIC50 [1]: 7.28
pIC50 [7]: 6.55

More lines, main results first:

pIC50 [1]: 6.90
inhibition [2]: > 50%
inhibition [3]: > 50%
inhibition [4]: > 80%
inhibition [5]: > 50%
pIC50 [7]: 6.64
inhibition [8]: > 50%
inhibition [9]: > 90%
inhibition [10]: > 90%
inhibition [11]: > 50%
inhibition [12]: > 50%
inhibition [13]: 96%
inhibition [15]: > 50%
inhibition [16]: > 80%
inhibition [17]: > 80%
inhibition [19]: > 98%
inhibition [20]: > 80%
inhibition [21]: > 80%
Structure (SMILES): CC(C)(O)[C@H]1CC[C@H](Nc2ccn3ncc(-c4cccc(Cl)c4)c3n2)CC1
pIC50 [6]: < 4.52
pEC50 [14]: 6.22
pEC50 [18]: 6.04

pIC50 [7]: 5.33
Structure (SMILES): CO[C@H]1CC[C@H](Nc2ccn3ncc(-c4cccc(C(F)(F)F)c4)c3n2)CC1

pIC50 [7]: 6.19
Structure (SMILES): C[C@]1(O)CC[C@H](Nc2ccn3ncc(-c4cccc(C(F)(F)F)c4)c3n2)CC1

pIC50 [7]: 5.22
Structure (SMILES): O=S1(=O)CCC(CNc2ccn3ncc(-c4cccc(C(F)(F)F)c4)c3n2)CC1
